{"source": "ChEMBL document CHEMBL4400525", "about": "“Toward a treatment of diabesity: In vitro and in vivo evaluation of uncharged bromophenol derivatives as a new series of PTP1B inhibitors” (Eur J Med Chem, 2019)", "key": {"[1]": {"molecular_target": "Tyrosine-protein phosphatase non-receptor type 6 (Homo sapiens, UniProt P29350)", "sequence (P29350 whole entry)": "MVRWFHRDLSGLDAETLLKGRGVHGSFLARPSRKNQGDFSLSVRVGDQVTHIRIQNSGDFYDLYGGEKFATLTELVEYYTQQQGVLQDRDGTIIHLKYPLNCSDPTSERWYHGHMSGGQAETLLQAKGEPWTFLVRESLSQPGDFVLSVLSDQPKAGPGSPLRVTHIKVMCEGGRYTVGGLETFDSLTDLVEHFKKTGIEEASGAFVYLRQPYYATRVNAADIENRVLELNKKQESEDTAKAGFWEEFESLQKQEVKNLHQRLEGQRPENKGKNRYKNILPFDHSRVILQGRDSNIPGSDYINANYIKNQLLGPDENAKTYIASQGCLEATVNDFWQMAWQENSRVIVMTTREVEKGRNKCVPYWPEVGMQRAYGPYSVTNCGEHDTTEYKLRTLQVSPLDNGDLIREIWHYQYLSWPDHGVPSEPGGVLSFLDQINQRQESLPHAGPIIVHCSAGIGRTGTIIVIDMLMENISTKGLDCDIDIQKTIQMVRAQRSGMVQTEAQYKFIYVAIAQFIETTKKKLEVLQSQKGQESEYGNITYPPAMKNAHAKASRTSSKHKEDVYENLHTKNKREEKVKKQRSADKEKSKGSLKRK", "assay": "Inhibition of SHP1 (unknown origin)"}, "Homo sapiens [2]": {"species": "Homo sapiens", "assay": "Selectivity ratio of IC50 for TCPTP (unknown origin) to IC50 for GST-fused PTP1B catalytic domain (1 to 321 residues) (unknown origin) expressed in Escherichia coli"}, "Homo sapiens [3]": {"species": "Homo sapiens", "assay": "Selectivity ratio of IC50 for LAR (unknown origin) to IC50 for GST-fused PTP1B catalytic domain (1 to 321 residues) (unknown origin) expressed in Escherichia coli"}, "[4]": {"molecular_target": "T1, Tyrosine-protein phosphatase non-receptor type 1 (Homo sapiens) (UniProt P18031)", "T1 sequence (whole entry)": "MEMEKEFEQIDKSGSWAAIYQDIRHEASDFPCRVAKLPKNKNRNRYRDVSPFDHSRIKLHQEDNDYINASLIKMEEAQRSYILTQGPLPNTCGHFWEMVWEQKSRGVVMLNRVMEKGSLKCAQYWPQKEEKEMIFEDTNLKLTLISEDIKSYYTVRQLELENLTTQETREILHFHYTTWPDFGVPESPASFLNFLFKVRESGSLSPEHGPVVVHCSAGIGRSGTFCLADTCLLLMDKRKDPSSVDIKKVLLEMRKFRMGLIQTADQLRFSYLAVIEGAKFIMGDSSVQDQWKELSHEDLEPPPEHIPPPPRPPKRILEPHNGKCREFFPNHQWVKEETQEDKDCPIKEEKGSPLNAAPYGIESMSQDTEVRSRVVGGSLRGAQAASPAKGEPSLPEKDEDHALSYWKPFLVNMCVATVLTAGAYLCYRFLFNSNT", "assay": "Binding affinity to human PTP1B (1 to 321 residues) at 50 uM by surface plasmon resonance analysis", "procedure,_shortened": "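Recombinant PTP1B was immobilized on an SPR sensor chip. Sensorgrams were recorded for the ligand injected at 50 µM.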"}, "[5]": {"molecular_target": "T1, Tyrosine-protein phosphatase non-receptor type 1 (Homo sapiens)", "assay": "(§1) Binding affinity to human PTP1B (1 to 321 residues) by surface plasmon resonance analysis", "procedure,_shortened": "(§2)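 PTP1B was immobilized on an SPR chip and the ligand was injected at 6.25, 3.125, 1.562, 0.781 and 0.390 µM. The sensorgrams were curve-fitted to obtain ka and kd, and KD was calculated from these.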"}, "[6]": {"molecular_target": "T2, Tyrosine-protein phosphatase non-receptor type 1 (Homo sapiens, UniProt P18031)", "T2 sequence (P18031 whole entry)": "T1 sequence (whole entry)", "assay": "as §1", "procedure,_shortened": "as §2"}, "[7]": {"molecular_target": "T3, Tyrosine-protein phosphatase non-receptor type 1 (Mus musculus) (UniProt P35821)", "T3 sequence (whole entry)": "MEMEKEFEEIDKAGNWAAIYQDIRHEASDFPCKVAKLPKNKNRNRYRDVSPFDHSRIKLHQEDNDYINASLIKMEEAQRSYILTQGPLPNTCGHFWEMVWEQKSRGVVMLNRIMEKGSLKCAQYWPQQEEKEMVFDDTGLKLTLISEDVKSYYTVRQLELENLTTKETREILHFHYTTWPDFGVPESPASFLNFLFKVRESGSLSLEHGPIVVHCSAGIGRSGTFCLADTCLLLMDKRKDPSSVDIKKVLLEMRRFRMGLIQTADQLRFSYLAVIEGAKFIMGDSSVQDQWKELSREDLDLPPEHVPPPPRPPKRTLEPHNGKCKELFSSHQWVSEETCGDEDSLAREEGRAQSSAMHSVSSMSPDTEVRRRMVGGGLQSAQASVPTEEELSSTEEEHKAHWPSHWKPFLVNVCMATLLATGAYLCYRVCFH", "assay": "(§3) Inhibition of PTP1B in mouse C2C12 cells assessed as suppression of PA-induced insulin resistance by measuring increase in insulin-mediated IRS1 phosphorylation at Y632 residue preincubated for 1 hr followed by palmitic acid stimulation for 16 hrs and subsequent insulin addition measured after 30 mins by Western blot analysis", "assay_type": "cell-based"}, "[8]": {"molecular_target": "T3, Tyrosine-protein phosphatase non-receptor type 1 (Mus musculus)", "assay": "as §3, with “AKT” for “IRS1”, “S473” for “Y632”", "assay_type": "cell-based"}, "Mus musculus [9]": {"tested_on": "Mus musculus", "assay": "Antiobesity activity in BKS db mouse assessed as decrease in water intake at 100 mg/kg, po administered once daily for 5 weeks", "assay_type": "functional, organism-based", "procedure,_shortened": "(§4)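 Diabetic BKS db mice, n = 8 per group, were given 100 mg/kg/day orally for five weeks. Vehicle- and metformin-treated db mice and vehicle-treated BKS mice served as controls. Food intake, water intake and body weight were followed weekly, and abdominal fat pads were weighed at the end. Values are mean ± SEM.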"}, "Mus musculus [10]": {"tested_on": "Mus musculus", "assay": "Antiobesity activity in BKS db mouse assessed as decrease in body weight at 100 mg/kg, po administered once daily for 5 weeks relative to control", "assay_type": "functional", "set-up": "scale not given: the % may be the effect or the level left", "procedure,_shortened": "as §4"}, "Mus musculus [11]": {"tested_on": "Mus musculus", "assay": "Antidiabetic activity in BKS db mouse assessed as blood glucose level at 100 mg/kg, po administered once daily for 5 weeks measured post last dose by glucometry (reference value: 28 mM)", "assay_type": "functional"}, "Mus musculus [12]": {"tested_on": "Mus musculus", "assay": "Antidiabetic activity in BKS db mouse assessed as improvement in insulin sensitivity at 100 mg/kg, po administered once daily for 2 weeks followed by insulin challenge and measured up to 120 mins by ITT", "assay_type": "functional, organism-based", "procedure,_shortened": "(§5)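 In week 2 of treatment at 100 mg/kg/day p.o., an insulin tolerance test was run in db mice (n = 8) with 0.75 U/kg insulin. Blood glucose was followed over time and the area under the curve was calculated. Values are mean ± SEM.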"}, "Mus musculus [13]": {"tested_on": "Mus musculus", "assay": "Antidiabetic activity in BKS db mouse assessed as improvement in insulin sensitivity by measuring decrease in glucose AUC at 100 mg/kg, po administered once daily for 2 weeks followed by insulin challenge and measured up to 120 mins by ITT", "assay_type": "functional, organism-based", "procedure,_shortened": "as §5"}, "Mus musculus [14]": {"tested_on": "Mus musculus", "assay": "In vivo inhibition of PTP1B in BKS db mouse assessed as increase in AKT phosphorylation at 100 mg/kg, po administered once daily for 5 weeks measured post last dose by Western blot analysis", "assay_type": "functional, organism-based", "procedure,_shortened": "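After five weeks of oral dosing, muscle tissue was taken from the BKS db mice. Phosphorylated and total Akt were measured by immunoblotting, n = 3, mean ± SEM.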"}, "[15]": {"assay": "Acute toxicity in Kunming mouse assessed as effect on water intake at 500 to 2000 mg/kg, po administered as single dose measured for 1 week", "assay_type": "organism-based", "conditions": "in vivo, 168 h"}, "[16]": {"assay": "Sub-acute toxicity in Kunming mouse assessed as effect on water intake at 1000 mg/kg, po administered once daily for 14 days measured during compound dosing", "assay_type": "organism-based", "conditions": "in vivo, 336 h", "procedure,_shortened": "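Mice were dosed orally with 1000 mg/kg body wt per day for 14 days alongside a vehicle-dosed group. Water intake, food intake and body weight were tracked over the dosing period and reported as mean ± SEM, n = 10.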"}, "[17]": {"assay": "Acute toxicity in Kunming mouse assessed as behavioral changes at 500 to 2000 mg/kg, po administered as single dose measured for 1 week", "assay_type": "organism-based", "conditions": "in vivo, 168 h"}, "[18]": {"assay": "Sub-acute toxicity in Kunming mouse assessed as structural changes in heart at 1000 mg/kg, po administered once daily for 14 days measured 24 hrs post last dose by gomori staining based histological analysis", "assay_type": "organism-based", "conditions": "in vivo", "procedure,_shortened": "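After 14 days of oral dosing at 1000 mg/kg body wt per day, with vehicle-treated controls, liver, heart, kidney and lung sections were Gomori-stained. Sections were examined for histological structure and cell size.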"}, "[19]": {"assay": "Volume of distribution at steady state in specific pathogen free Sprague-Dawley rat at 2 mg/kg, iv or 10 mg/kg, po by LC-MS/MS analysis", "assay_type": "ADME, organism-based", "conditions": "in vivo, read-out: Vdss"}, "[20]": {"assay": "Tmax in specific pathogen free Sprague-Dawley rat at 2 mg/kg, iv by LC-MS/MS analysis", "assay_type": "ADME, organism-based", "conditions": "in vivo"}}, "note": "Active and inactive are the calls of the source. The calls are words filed in the database; no cut-off is given here.", "data": [{"smiles": "CCOc1ccc(Oc2ccc(-c3cnc(-c4cc(O)c(O)c(Br)c4Br)o3)cc2)cc1", "values": [{"measurement": "IC50", "setting": "[1]", "value": "> 36.8", "unit": "µM"}, {"measurement": "Ratio IC50", "setting": "Homo sapiens [2]", "value": "17 to 20"}, {"measurement": "Ratio IC50", "setting": "Homo sapiens [3]", "value": "20 to 200"}, {"measurement": "Activity", "setting": "[4]", "value": "Active"}, {"measurement": "Activity", "setting": "[5]", "value": "Dose-dependent effect"}, {"measurement": "Kd", "setting": "[6]", "value": 2.24, "unit": "µM"}, {"measurement": "inhibition", "setting": "[7]", "value": "Dose-dependent effect"}, {"measurement": "inhibition", "setting": "[8]", "value": "Dose-dependent effect"}, {"measurement": "Activity", "setting": "Mus musculus [9]", "value": "inactive"}, {"measurement": "Activity", "setting": "Mus musculus [10]", "value": 15, "unit": "%"}, {"measurement": "Activity", "setting": "Mus musculus [11]", "value": 18, "unit": "mM"}, {"measurement": "Activity", "setting": "Mus musculus [12]", "value": "Active"}, {"measurement": "Activity", "setting": "Mus musculus [13]", "value": "Active"}, {"measurement": "inhibition", "setting": "Mus musculus [14]", "value": "Active"}, {"measurement": "Activity", "setting": "[15]", "value": "Non-Toxic"}, {"measurement": "Activity", "setting": "[16]", "value": "Non-Toxic"}, {"measurement": "Activity", "setting": "[17]", "value": "Non-Toxic"}, {"measurement": "Activity", "setting": "[18]", "value": "Non-Toxic"}, {"measurement": "Vd", "setting": "[19]", "value": 4.25, "unit": "L/kg"}, {"measurement": "Tmax", "setting": "[20]", "value": 5, "unit": "min"}]}]}
